# Measurements reported in ChEMBL document CHEMBL1141369, “Salinosporamides D-J from the marine actinomycete Salinispora tropica, bromosalinosporamide, and thioester derivatives are potent inhibitors of the 20S proteasome” (J Nat Prod, 2007).
# Assays:
# [1] = Inhibition of CT-L activity of rabbit muscle 20S proteasome; format: tissue-based, Oryctolagus cuniculus, Muscle tissue
# How it was run: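 Serially diluted compound added in duplicate and preincubated 5 min at 37 °C. Reaction started with Suc-LLVY-AMC at 20 µM final, fluorescence read at ex 390/em 460 nm. IC50 from sigmoidal variable-slope fit, mean ± SD of at least three independent experiments.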
# RPMI-8226 = test: Cytotoxicity against human RPMI 8226 cells; format: cell-based
# How it was run: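 Seeded at 2 × 10^4 cells/well, then serially diluted compound added in triplicate for 48 h. Growth read by resazurin reduction (fluorescence). IC50 = concentration giving 50% of maximal observed growth inhibition, from sigmoidal dose-response fit.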
compound,measurement,setting,value
COC(=O)CCSC(=O)[C@]1([C@@H](O)[C@@H]2C=CCCC2)NC(=O)[C@@H]2CCO[C@@]21C,IC50,[1],230 nM
same,IC50,RPMI-8226,7500 nM
C[C@@]12OC(=O)[C@]1(CC1C=CCCC1)NC(=O)[C@@H]2CCCl (stereo not given in full) [SALINOSPORAMIDE J],IC50,[1],52 nM
same,IC50,RPMI-8226,250 nM
CC[C@H]1C(=O)N[C@](C(=O)SCCC(=O)OC)([C@@H](O)[C@@H]2C=CCCC2)[C@@]1(C)O,IC50,[1],50 nM
same,IC50,RPMI-8226,8000 nM
COC(=O)CCSC(=O)[C@]1([C@@H](O)[C@@H]2C=CCCC2)NC(=O)[C@H](CCCl)[C@]1(C)O,IC50,[1],9.3 nM
same,IC50,RPMI-8226,11 nM
COC(=O)[C@@H](CSC(=O)[C@]1([C@@H](O)[C@@H]2C=CCCC2)NC(=O)[C@H](CCCl)[C@]1(C)O)NC(C)=O,IC50,[1],4 nM
same,IC50,RPMI-8226,9.7 nM
